Assay results from ChEMBL document CHEMBL3351470, “Synthesis and Structure-Activity Relationships of α-Amino-γ-lactone Ketolides: A Novel Class of Macrolide Antibiotics” (2014).
In brackets after ≈: the same amount, converted by molar mass.

Tests used:
Type in all cases: functional
Staphylococcus aureus [1] = experiment: Antibacterial activity against macrolide lincosamide- streptogramin B inducibly-resistant Staphylococcus aureus by agar microdilution method
Procedure, shortened: (§1)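 Agar microdilution MIC following NCCLS standards; strains taken from the Pliva Research Institute culture collection. Panel grouped by phenotype: erythromycin-susceptible, inducibly MLS-resistant (iMLS), constitutively MLSB-resistant and efflux-resistant (M). Azithromycin, telithromycin and cethromycin tested alongside as references. MIC reported in μg/mL.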

Streptococcus pneumoniae [2] = experiment: Antibacterial activity against efflux-resistant Streptococcus pneumoniae by agar microdilution method; procedure, shortened: as §1
Streptococcus pneumoniae [3] = experiment: Antibacterial activity against erythromycin-susceptible Streptococcus pneumoniae by agar microdilution method
Procedure, shortened: (§2)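 Strains from an in-house culture collection (Pliva Research Institute). MIC determined by agar microdilution following NCCLS standards and reported in μg/mL. Erythromycin-susceptible strains are listed as Ery-S; the panel also includes inducibly resistant (iMLS), constitutively resistant (MLSB) and efflux-resistant (M) strains.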

Staphylococcus aureus [4] = experiment: Antibacterial activity against macrolide lincosamide- streptogramin B-resistant Staphylococcus aureus by agar microdilution method; procedure, shortened: as §1
Haemophilus influenzae = experiment: Antibacterial activity against Haemophilus influenzae by agar microdilution method; procedure, shortened: as §2
Staphylococcus aureus [5] = experiment: Antibacterial activity against erythromycin-susceptible Staphylococcus aureus by agar microdilution method; procedure, shortened: as §2
Streptococcus pneumoniae [6] = experiment: Antibacterial activity against macrolide lincosamide- streptogramin B inducibly-resistant Streptococcus pneumoniae by agar microdilution method; procedure, shortened: as §1
Streptococcus pyogenes [7] = experiment: Antibacterial activity against efflux-resistant Streptococcus pyogenes by agar microdilution method; procedure, shortened: as §1
Streptococcus pyogenes [8] = experiment: Antibacterial activity against macrolide lincosamide- streptogramin B inducibly-resistant Streptococcus pyogenes by agar microdilution method; procedure, shortened: as §1
Streptococcus pyogenes [9] = experiment: Antibacterial activity against erythromycin-susceptible Streptococcus pyogenes by agar microdilution method; procedure, shortened: as §2

| Compound | MIC (Staphylococcus aureus [1]) | MIC (Streptococcus pneumoniae [2]) | MIC (Streptococcus pneumoniae [3]) | MIC (Staphylococcus aureus [4]) | MIC (Haemophilus influenzae) | MIC (Staphylococcus aureus [5]) | MIC (Streptococcus pneumoniae [6]) | MIC (Streptococcus pyogenes [7]) | MIC (Streptococcus pyogenes [8]) | MIC (Streptococcus pyogenes [9]) |
| --- | --- | --- | --- | --- | --- | --- | --- | --- | --- | --- |
| CC[C@H]1OC(=O)[C@H](C)[C@@H](O[C@H]2C[C@@](C)(OC)[C@@H](O)[C@H](C)O2)[C@H](C)[C@@H](O[C@@H]2O[C@H](C)C[C@H](N(C)C)[C@H]2O)[C@](C)(O)C[C@@H](C)CN(C)[C@H](C)[C@@H](O)[C@]1(C)O [AZITHROMYCIN] | > 64 µg/mL | 4 µg/mL (≈ 5.34 µM) | ≤ 0.125 µg/mL | > 64 µg/mL | 1 µg/mL (≈ 1.34 µM) | 1 µg/mL (≈ 1.34 µM) | > 64 µg/mL | 1 µg/mL (≈ 1.34 µM) | > 64 µg/mL | ≤ 0.125 µg/mL |
| CC[C@H]1OC(=O)[C@H](C)C(=O)[C@H](C)[C@@H](O[C@@H]2O[C@H](C)C[C@H](N(C)C)[C@H]2O)[C@](C)(OC)C[C@@H](C)C(=O)[C@H](C)[C@H]2N(CCCCn3cnc(-c4cccnc4)c3)C(=O)O[C@]12C [TELITHROMYCIN] | 0.5 µg/mL (≈ 0.616 µM) | 0.5 µg/mL (≈ 0.616 µM) | ≤ 0.06 µg/mL | > 64 µg/mL | 2 µg/mL (≈ 2.46 µM) | ≤ 0.125 µg/mL | ≤ 0.125 µg/mL | 0.25 µg/mL (≈ 0.308 µM) | 4 µg/mL (≈ 4.93 µM) | ≤ 0.06 µg/mL |
